Screening data: PubChem BioAssay, several laboratories
Arr AP2 block – blocks beta-arrestin peptide binding to AP2 adaptin; FITC-arrestin peptide / GST-AP2 beads, flow cytometry; AP2 beta2 appendage carries R879A mutation; inhibition, % at 10 µM; actives 0.31% (n = 340,000); AID 504490;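 active = inhibition above a set limit, near 3 SD of compounds lacking own fluorescence, cut at about 54% in these data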;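 also: plate controls were DMSO wells for no effect and 5 µM unlabelled arrestin peptide for full effect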
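System: GST-AP2 R879A glutathione beads; medium: PBS, Tween 20 0.05%, BSA 0.1%; reagent: fluorescein-tagged arrestin peptide at 50 nM final; schedule: pre-incubation 12 min, peptide binding 1 h, room temperature; detection: flow cytometry, FL1 (488/535 nm); read-out: inhibition as reduced fluorescein signal on beads, percent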
TAG inh – triacylglycerol accumulation inhibition. inhibition, % at 12.5 µM. actives 0.66% (n = 230,000). H9c2 cells, Nile Red lipid (TAG) fluorescence; cells loaded with 200 µM oleic acid;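 active = pattern-corrected inhibition of lipid staining of at least 50% with the nuclear-stain viability signal not falling by more than 50%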;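 also: 0% = DMSO wells and 100% = triacsin C control wells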
Beta2AR agonist – activates human beta-2 adrenergic receptor causing internalization. P07550. Am2.2-beta2AR cells, FAP receptor internalization, flow cytometry. response, % (concentration not given with the values). actives 0.43% (n = 340,000). AID 504454;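 active = response above a set limit, near 3 SD of response in nonfluorescent compounds, cut at about 42% in these data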
Target sequence (P07550 whole entry, looked up): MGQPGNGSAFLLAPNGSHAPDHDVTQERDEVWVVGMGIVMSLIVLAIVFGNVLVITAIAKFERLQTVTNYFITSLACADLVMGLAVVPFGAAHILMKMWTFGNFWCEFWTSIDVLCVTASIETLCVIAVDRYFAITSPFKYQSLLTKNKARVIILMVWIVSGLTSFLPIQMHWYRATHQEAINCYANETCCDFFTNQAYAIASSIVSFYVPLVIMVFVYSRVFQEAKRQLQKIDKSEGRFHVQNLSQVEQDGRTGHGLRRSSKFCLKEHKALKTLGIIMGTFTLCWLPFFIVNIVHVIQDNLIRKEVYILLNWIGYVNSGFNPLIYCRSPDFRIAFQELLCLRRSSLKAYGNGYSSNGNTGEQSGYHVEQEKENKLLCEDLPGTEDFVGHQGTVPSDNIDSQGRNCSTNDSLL
Lipid droplet – hepatic lipid droplet formation modulation. AML12 mouse hepatocytes, oleate lipid droplets, BODIPY imaging. inhibition, % at 6.5 µM. actives 0.4% (n = 240,000);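 active = lipid droplet intensity inhibited by at least 50%, with more than 500 cells counted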
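Assay system: AML12 mouse liver cells | Compound dosing: One dose, 6.5 µM compound | Read-out basis: Droplet intensity reduction, % inhibition | Measured by: Fluorescence imaging, 20x objective, two fields per well | Schedule: Overnight treatment with compound plus oleate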
GRK2 inh – inhibitors of human GRK2 displacing RNA aptamer; bead flow cytometry, FAM-aptamer displacement from GRK2; actives 0.59% (n = 330,000); inhibition of aptamer binding, % at 10 µM; P25098; AID 488847;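 active = inhibition of aptamer binding above 40%, roughly 3 SD of noise, on plates passing a quality check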;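 also: median bead fluorescence of bound FAM aptamer so fluorescent compounds give negative values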
NTR1 agonist – agonists of human neurotensin receptor NTR1; P30989; NTR1-U2OS beta-arrestin-GFP spot imaging, agonist mode; activation, % at 20 µM; actives 0.17% (n = 330,000); AID 493036;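 active = activation at or above 40% of the spot to cytoplasm intensity ratio, with at least 20 cells analyzed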;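 also: 0% = DMSO without peptide and 100% = 100 nM NTR1 peptide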
B2AR ag CP1 – activates human beta-2 adrenergic receptor; Am2.2-beta2AR cells, FAP surface receptor, flow cytometry; hits give low values; percent response (surface receptor), % at 10 µM; actives 25% (n = 1,100); shares compounds with Beta2AR agonist; AID 540358;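 active = surface receptor percent response at or below 58%, roughly 3 SD from nonfluorescent compounds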
FAP fluor counter – counter-screen for beta-2AR agonists: fluorescence in Am2.2 cells; shares compounds with Beta2AR agonist; FAP fluorogen flow cytometry, fluorescence counterscreen; hits give low values; calls only at 10 µM; 1,100 tested, under 10 active; AID 588765;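 active = percent response below a set limit in fluorescence channel 1 and below 50% in channel 8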
* hit, by the source's call; i = inactive; / = not tested or not shown; ! = a repeat was not active. An excerpt weighted towards active compounds, which were near 2% of everything screened.

SMILES | Arr AP2 block | TAG inh | Beta2AR agonist | Lipid droplet | GRK2 inh | NTR1 agonist | B2AR ag CP1 | FAP fluor counter
C/C(=N\Nc1nccnc1Cl)c1ccc(O)c(C)c1 | 27 | / | 11 | 0 | 1 | 0 | / | /
COc1ccc(OC)c(CCNC(=O)C2CCN(c3nnc(-n4cccc4)s3)CC2)c1 | 12 | -2 | 51* | / | 0 | -2 | 89 | i
COc1cccc(NS(=O)(=O)c2ccc3c(c2)CCCN3C(C)=O)c1 | 4 | / | 47* | 10 | 0 | 2 | 116 | i
Cc1cc(S(=O)(=O)N2CCCCC2CCNC(=O)C(=O)NCC2CCCO2)ccc1F (configuration not stated) | -4 | -3 | -3 | / | 0 | 0 | / | /
COc1ccc(CCN2CC(C(=O)NCc3ccccc3)CCC2=O)cc1 (configuration not stated) | 1 | / | 3 | 2 | 0 | 0 | / | /
O=C(NCc1ccon1)c1ccc(OC2CCN(CCc3ccccc3)CC2)cc1 | 3 | 2 | -7 | -1 | 0 | -1 | / | /
Cc1ccc(-n2c3nc(=O)[nH]c(=O)c-3cc3cc([N+](=O)[O-])ccc32)cc1 | -10 | / | 51* | 0 | 5 | 6 | 108 | i
COc1ccc(-c2nn(-c3ccccc3)cc2/C=N/NC(=O)c2ccc3c(c2)OCO3)cc1 | / | / | / | / | 0 | 1 | / | /
O=S(=O)(Nc1ccncc1)c1cc(Cl)c(Cl)cc1Cl | 33 | / | 3 | -1 | 1 | 0 | / | /
COc1cccc(-c2ccc(NC(=O)C3CCCN(Cc4ccccn4)C3)cc2)c1 (configuration not stated) | / | -23 | / | / | / | / | 106 | i
Cn1c(=O)c(=O)n(C)c2cc(N3CCOCC3)c(NS(=O)(=O)c3ccc(F)c(Cl)c3)cc21 | 9 | / | -2 | -24 | 0 | 1 | / | /
O=S(=O)(Nc1ccc(-c2nnc(SCc3ccc(Cl)cc3)o2)cc1)c1ccccc1 | -10 | / | 43* | 1 | 3 | 9 | 114 | i
O=C1OC(c2ccccc2)(c2ccc(O)cc2)c2ccccc21 (configuration not stated) | 14 | -24 | 43* | / | / | / | 77 | i
COc1ccc(NC(=O)c2nc3nc(C)cc(C(F)F)n3n2)cc1OC | 15 | 0 | -14 | -19 | 1 | -3 | / | /
Oc1ccccc1/C=N/NC(=S)NC1CC2CC1C1C=CCC21 (configuration not stated) | -2 | 7 | 3 | -2 | 0 | 36 | / | /
O=C(c1cccc(Cl)c1)N1CCC(C(=O)N2CCN(Cc3ccccc3)CC2)CC1 | -7 | 1 | 79* | -1 | 0 | 2 | 25* | i
CCCCOc1cccc(C(=O)Nc2ccc(NC(=O)c3ccco3)cc2)c1 | 2 | / | 69* | 15 | 0 | -1 | 35* | i
Cc1ccc([C@@H]2CC=C(C(=O)O)[C@H](c3ccccc3F)N2S(=O)(=O)c2ccccc2C)cc1 | 0 | -1 | 3 | / | 1 | 2 | / | /
Nc1ccc(C(=O)O)c(O)c1 | 6 | -3 | 2 | 30 | 0 | -1 | / | /
O=C(O)C1Nc2c(O)cccc2C2C=CCC12 (configuration not stated) | 7 | / | 12 | -7 | 3 | 0 | / | /
COc1ccccc1NC(=O)C(C)OC(=O)CC1CCCCC1 (configuration not stated) | -8 | 15 | 4 | / | 6 | -1 | / | /
O=C(Nc1ncc2c(n1)CC(c1cccc(Cl)c1)CC2=O)c1ccco1 (configuration not stated) | 6 | 11 | 43* | -5 | 13 | -1 | 75 | i
COCc1ccc(CN2CCCC(C(=O)Nc3ccc(-c4cccc(OC)c4)cc3)C2)o1 (configuration not stated) | 7 | / | 30 | -4 | 7 | 6 | 116 | i
O=C(c1ccc(-c2nnc(Nc3ccccc3)c3ccccc23)cc1)N1C[C@H]2C[C@H](C1)c1cccc(=O)n1C2 | 27 | -14 | 7 | / | 1 | 1 | 79 | i
COCC(C)NC(=O)CCS(=O)(=O)c1nc(-c2ccc(OC)cc2)cc(C(F)(F)F)n1 (configuration not stated) | 30 | 19 | 53* | 0 | 2 | 15 | 25*! | i
SMILES | Arr AP2 block | TAG inh | Beta2AR agonist | Lipid droplet | GRK2 inh | NTR1 agonist | B2AR ag CP1 | FAP fluor counter
Cc1ccc(NC2=C(Cl)C(=O)c3ccccc3C2=O)cc1 | 13 | / | 35 | -9 | 0 | / | / | /
CCOc1ccc(C2c3cc(OC)c(OC)cc3CC(=O)N2c2ccccc2)cc1 (configuration not stated) | 0 | / | -5 | / | 0 | 0 | / | /
COc1ccc(Oc2nc(C)nc3c2oc2ccccc23)cc1 | -9 | -30 | -13 | / | 13 | 2 | / | /
O=C(N/N=C/c1cccc([N+](=O)[O-])c1)c1ccc(Br)cc1 | 7 | -8 | -4 | -56 | 25 | 0 | / | /
CC(C)N(CCNCC(O)COc1ccc(C(C)(C)c2ccccc2)cc1)C(C)C (configuration not stated) | 14 | 9 | 16 | 1 | 0 | 0 | / | /
Cc1ccc(NC(=O)CCc2nc3ccccc3c(=O)[nH]2)cc1S(=O)(=O)N1CCOCC1 | -5 | 3 | 11 | / | 0 | -2 | / | /
COc1ccc(CCn2c(=O)[nH]c3cc(C(=O)NCCN4CCOCC4)ccc3c2=O)cc1OC | -1 | -19 | 69* | -1 | 1 | -4 | / | i
COc1ccc(C(OCC(O)CNC(C)c2ccccc2)c2ccc(OC)cc2)cc1 (configuration not stated) | 9 | / | 51* | -13 | 0 | 5 | 114 | i
COc1ccc(C(CCNC(C)c2ccccc2)c2ccc(F)cc2)cc1 (configuration not stated) | 24 | 42 | 42* | -6 | 5 | 8 | 99 | i
C=CCn1ccc(=NC=C(C#N)C#N)c2ccccc21 | -2 | -16 | 7 | -8 | 4 | 0 | / | /
O=C(C1CCN(S(=O)(=O)c2ccc(Cl)cc2)CC1)N1CCCC1 | 2 | / | -5 | -7 | 0 | 0 | / | /
Cc1ccc(NC(=O)c2cc(-n3cnnc3)ccc2Cl)cc1 | 31 | / | 15 | 2 | 9 | 1 | / | /
Cn1c(SCC(=O)NCC2CCCO2)ncc(C(=O)Nc2ccc(Cl)cc2)c1=O (configuration not stated) | -9 | 4 | 75* | / | 5 | 10 | 79 | i
COc1ccc(Cn2nc(-c3ccccc3)c(N3CCCCC3)cc2=O)cc1 | 0 | 7 | 108* | -1 | 1 | 3 | 38* | i
Cc1ccc(S(=O)(=O)Nc2ccc(O)c3ncccc23)cc1 | 9 | 21 | 1 | 12 | 1 | -1 | / | /
Cc1cc(S(=O)(=O)N2CCOCC2)ccc1OCC(=O)Nc1ccccc1C(F)(F)F | -8 | / | -1 | 12 | 0 | 0 | 97 | i
CCN1C(=O)c2ccccc2Sc2ccc(C(=O)NC(C)C)cc21 | -9 | / | -6 | -1 | 0 | 4 | / | /
Cc1ccc(SCc2[nH]nc3c2C2(C(=O)Nc4ccc([N+](=O)[O-])cc42)C(C#N)=C(N)O3)cc1 (configuration not stated) | 2 | 0 | 84* | / | 0 | 2 | 113 | i
